# Measurements taken from ChEMBL document CHEMBL4825662 (J Med Chem, 2021).
# Active and inactive are the calls of the source. The calls are words filed in the database; no cut-off is given here.
# Legend:
# [1] = test system: Respiratory syncytial virus; experiment: Antiviral activity against Respiratory syncytial virus Memphis 37b infected in human HEp2 cells assessed as drug resistance by measuring fold change in EC50 treated over 10 serial passages by plaque assay relative to control; assay type: functional, HEp-2
# [2] = Induction of adverse effect in human infected with Respiratory syncytial virus A Memphis 37b assessed as diarrhea at 200 to 350 mg administered twice daily administered for 5 days; details: in vivo, 120 h, dose 200-350 mg, time 5 day
# Procedure, shortened: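 Challenge study in healthy adults aged 18–45 inoculated with about 4 log10 PFU of RSV-A Memphis 37b. Dosing was 200 or 350 mg twice daily for 5 days after infection was confirmed. Adverse events were monitored daily. ECG, physical examination and urinalysis were done at prespecified time points.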
# [3] = test system: Respiratory syncytial virus; experiment: Antiviral activity against Respiratory syncytial virus infected in human airway epithelial cells assessed as reduction in RSV titer at 10 nM preincubated for 2 hrs followed by viral infection and measured after 7 day post infection by luminescence assay relative to control; assay type: functional, HAE
# Procedure, shortened: (§1)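 Primary HAE cells were differentiated for 61 days on type IV collagen-coated trans-well inserts (n = 3 cultures). Compound at 10 nM was given basolaterally for 2 h before apical inoculation with 4 × 10⁵ pfu of luciferase-expressing recombinant RSV. Apical virus titer was read by luminescence on days 7 and 8 post-infection and compared with untreated controls. Data are mean SD.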
# [4] = test system: Respiratory syncytial virus; experiment: Antiviral activity against Respiratory syncytial virus Memphis 37b infected in human HEp2 cells treated over 10 serial passages by plaque assay; assay type: functional, organism-based; details: HEp-2
# Human orthopneumovirus [5] = experiment: Antiviral activity against Respiratory syncytial virus A2 infected in Balb/C mouse assessed as reduction in viral titers in lung homogenates at 1 mg/kg, po treated 2 hrs prior to viral infection followed by compound redosing at 24 hrs and measured after 5 days post infection by plaque assay relative to control; assay type: functional, human respiratory syncytial virus; set-up: scale not given: the % may be the effect or the level left
# Procedure, shortened: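 Female Balb/C mice aged 7–8 weeks, 6 per group, received two oral doses 2 h before and 24 h after intranasal inoculation with 5 × 10⁶ pfu of RSV A2. Mice were euthanized on day 5. Lung homogenate titers were determined by plaque assay on Vero cells and expressed as a percentage of the control group.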
# [6] = Cmax in Sprague-Dawley rat at 10 mg/kg, po measured after 0.02 to 24 hrs by UHPLC-TOF method; assay type: ADME, organism-based; set-up: route oral, dose 10 mg/kg, time 0.02-24 hrs; details: in vivo
# [7] = Cardiotoxicity in dog assessed as effect on QT interval by telemetry; assay type: toxicity, Canis lupus familiaris
# [8] = Cytotoxicity against human Hep2 cells; assay type: cell-based; details: HEp-2 cells
# Procedure, shortened: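 Hep2 cells were cultured in parallel with the plaque assays at compound concentrations of 0.01 nM to 100 μM. Viability was read by MTT, CellTox green or CellTiter-Glo.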
# [9] = Apparent permeability across apical to basolateral side in MDCK-MDR1 cells at 10 uM measured at 60 mins by LC-MS/MS analysis; assay type: ADME, cell-based, Canis lupus familiaris; details: dog, MDCK-MDR1
# [10] = test system: Respiratory syncytial virus; experiment: Antiviral activity against Respiratory syncytial virus infected in human airway epithelial cells assessed as reduction in RSV titer at 10 nM preincubated for 2 hrs followed by viral infection and measured after 8 day post infection by luminescence assay relative to control; assay type: functional, HAE; procedure, shortened: as §1
# [11] = Intrinsic clearance in rat hepatocytes at 3 uM assessed per million cells measured up to 60 mins by LC-MS/MS analysis; assay type: ADME, cell-based, Hepatocyte; details: read-out: CLH
# [12] = Thermodynamic solubility in PBS at 1 to 100 uM at pH 7.4 by HPLC-UV method; assay type: physicochemical; details: dose 1-100 µM, read-out: Therm_solubility
# [13] = test system: Respiratory syncytial virus; experiment: Antiviral activity against Respiratory syncytial virus Memphis 37b infected in human HEp2 cells by plaque assay; assay type: functional, organism-based; details: HEp-2
# [14] = Tmax in Sprague-Dawley rat at 10 mg/kg, po measured after 0.02 to 24 hrs by UHPLC-TOF method; assay type: ADME, organism-based; details: in vivo, 10 mg/kg, time 0.02-24 hrs
# [15] = Half life in Sprague-Dawley rat at 1 mg/kg, iv measured after 0.02 to 24 hrs by UHPLC-TOF method; assay type: ADME, organism-based; details: in vivo, time 0.02-24 hrs
# [16] = Oral bioavailability in Sprague-Dawley rat at 50 mg/kg administered via gavage measured after 0.02 to 24 hrs by tandem liquid chromatography/mass spectrometry; assay type: ADME, organism-based; details: in vivo, time 0.02-24 hrs
# [17] = Tmax in CD1 mouse at 10 mg/kg, po measured after 0.083 to 24 hrs by UHPLC-TOF method; assay type: ADME, organism-based; details: in vivo, time 0.083-24 hrs
# Procedure, shortened: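 Male CD-1 mice, acclimatized and individually housed, dosed IV and PO as amorphous-solid suspension. Terminal cardiac-puncture blood into heparinized tubes on wet ice, centrifuged at 4 °C within 15 min; plasma snap-frozen at −20 °C. IV arm sampled 2 min–24 h, oral arm 5 min–24 h. Plasma analysed by UHPLC-quadrupole-TOF MS.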
# [18] = Protein binding in rat plasma assessed as unbound fraction at 5 uM by LC-MS/MS analysis based equilibrium dialysis method; assay type: ADME, cell-free
# [19] = Cmax in Beagle dog at 3 mg/kg, po measured after 0.03 to 24 hrs by UHPLC-TOF method; assay type: ADME, organism-based, Canis lupus familiaris; set-up: route oral, dose 3 mg/kg, time 0.03-24 hrs; details: in vivo
# Human orthopneumovirus [20] = experiment: Antiviral activity against Respiratory syncytial virus A Memphis 37b infected in human assessed as reduction in AUC of total symptom score at 200 to 350 mg administered twice daily administered for 5 days; assay type: functional, organism-based; details: dose 200-350 mg, time 5.0 day
# Procedure, shortened: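 Phase 2a challenge study in healthy adults aged 18–45 with low serum RSV-specific antibodies, inoculated on day 0 with about 4 log10 PFU RSV-A Memphis 37b. After infection was confirmed, subjects were randomised to three equal groups: drug at 200 or 350 mg, or placebo, twice daily for 5 days. Read-out was AUC of total symptom score versus placebo.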
# [21] = Clearance in CD1 mouse at 1 mg/kg, iv measured after 0.083 to 24 hrs by UHPLC-TOF method; assay type: ADME, organism-based; details: in vivo, time 0.083-24 hrs
# Human orthopneumovirus [22] = experiment: Antiviral activity against Respiratory syncytial virus A Memphis 37b infected in human assessed as reduction in mean AUC of viral load at 200 mg administered twice daily administered for 5 days by RT-qPCR analysis; assay type: functional; set-up: scale not given: the % may be the effect or the level left; details: time 5 day
# Procedure, shortened: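 Healthy adult volunteers aged 18–45 with low serum pre-existing RSV-specific antibodies were challenged on day zero with about 4 log10 PFU of RSV-A Memphis 37b. Subjects were randomized into 3 equal groups: 200 mg, 350 mg or placebo twice daily for 5 days, begun after infection was confirmed. Viral load in nasal wash was measured by RT-qPCR or by cell-based infectivity assay, and AUC was compared with placebo.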
# [23] = Clearance in Sprague-Dawley rat at 50 mg/kg, po measured after 0.25 to 24 hrs by UHPLC-TOF method; assay type: ADME, organism-based; details: in vivo, time 0.25-24 hrs
# Human orthopneumovirus [24] = experiment: Antiviral activity against Respiratory syncytial virus A by Plaque reduction assay; assay type: functional, organism-based
# Procedure, shortened: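 RSV A and B laboratory strains and low-passage clinical isolates were used to infect Vero or HepG2 cultures for 48 h with compound at 0.01 nM to 100 μM. Plaques were then detected by immunostaining.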
# [25] = Apparent permeability across basolateral side to apical side in MDCK-MDR1 cells at 10 uM measured at 60 mins by LC-MS/MS analysis; assay type: ADME, cell-based, Canis lupus familiaris; details: dog
smiles,measurement,setting,value
NCc1ccc2c(c1)nc(CN1C(=O)C3(CC3)c3ccc(F)cc31)n2CCCC(F)(F)F [SISUNATOVIR],fold change (FC),[1],76
same,Activity,[2],Toxic
same,log(activity),[3],2.3
same,EC50,[4],89 nM
same,Activity,Human orthopneumovirus [5],79%
same,Cmax,[6],74.2 ng/mL
same,Activity,[7],Toxic
same,CC50,[8],> 20000 nM
same,"Papp A→B at 1 h, 10 µM",[9],0.5 ×10⁻⁶ cm/s
same,log(activity),[10],2.35
same,hepatocyte CLint at 3 µM,[11],14.8 µL/min/1e6 cells
same,solubility thermodynamic,[12],417 µM
same,EC50,[13],1.18 nM
same,Tmax,[14],2.7 h
same,half-life,[15],1.8 h
same,bioavailability,[16],132%
same,Tmax,[17],2 h
same,fraction unbound at 5 µM,[18],0.52
same,Cmax,[19],82.4 ng/mL
same,Activity,Human orthopneumovirus [20],Active
same,clearance,[21],47.9 mL/min/kg
same,Activity,Human orthopneumovirus [22],55.25%
same,CL/F,[23],164 mL/min/kg
same,IC50,Human orthopneumovirus [24],1.4 nM
same,"Papp B→A at 1 h, 10 µM",[25],73 ×10⁻⁶ cm/s
